Results from ChEMBL document CHEMBL1130016 (J Med Chem, 1997).

Legend:
[1] = biological target: Sodium-dependent dopamine transporter (Rattus norvegicus, UniProt P23977); assay: In vitro inhibition of [3H]WIN-35 428 binding to dopamine transporter on rat striatal membranes.; type: cell membranes, Membrane
How it was run: (§1)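 Compounds dissolved in 10% DMSO. Incubation ended by filtration, and filter-bound radioactivity was counted by liquid scintillation at about 35% efficiency for 3H. IC50 values were determined. Mean ± SEM of three independent experiments, each in triplicate.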

[2] = biological target: Sodium-dependent serotonin transporter (Rattus norvegicus, UniProt P31652); assay: In vitro inhibition of [3H]citalopram binding to serotonin transporter on rat striatal membranes.; type: cell membranes, Membrane; how it was run: as §1
[3] = biological target: Monoamine transporters; serotonin & dopamine (Rattus norvegicus) (UniProt P31652+P23977); assay: Ratio of inhibitory activity against Serotonin Transporter compared to Dopamine Transporter; type: protein assay
How it was run: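 Selectivity is expressed as SERT/DAT, the ratio of binding values from rat striatal membranes. SERT was labelled with [3H]citalopram and DAT with [3H]WIN 35,428. Binding was ended by filtration and counted by scintillation. Values come from three independent experiments, each run in triplicate.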

Chain of Monoamine transporters; serotonin & dopamine (Rattus norvegicus) (P23977 whole entry, looked up): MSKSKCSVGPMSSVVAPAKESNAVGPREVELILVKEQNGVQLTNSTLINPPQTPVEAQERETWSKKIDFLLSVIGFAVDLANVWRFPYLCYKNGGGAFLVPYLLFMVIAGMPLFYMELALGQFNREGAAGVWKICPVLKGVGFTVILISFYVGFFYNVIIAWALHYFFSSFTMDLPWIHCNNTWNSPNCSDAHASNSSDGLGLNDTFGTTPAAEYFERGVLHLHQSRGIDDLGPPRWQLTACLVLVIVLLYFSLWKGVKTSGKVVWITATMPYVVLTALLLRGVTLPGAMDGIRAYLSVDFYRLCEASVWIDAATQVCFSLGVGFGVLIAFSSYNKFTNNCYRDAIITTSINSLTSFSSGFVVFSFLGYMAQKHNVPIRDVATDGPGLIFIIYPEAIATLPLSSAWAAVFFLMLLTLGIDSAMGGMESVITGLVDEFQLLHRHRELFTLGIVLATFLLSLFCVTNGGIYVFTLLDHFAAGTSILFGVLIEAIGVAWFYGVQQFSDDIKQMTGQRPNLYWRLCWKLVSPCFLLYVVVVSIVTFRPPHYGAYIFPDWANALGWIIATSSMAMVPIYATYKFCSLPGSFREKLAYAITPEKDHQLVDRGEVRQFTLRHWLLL
Chain of Monoamine transporters; serotonin & dopamine (Rattus norvegicus) (P31652 whole entry, looked up): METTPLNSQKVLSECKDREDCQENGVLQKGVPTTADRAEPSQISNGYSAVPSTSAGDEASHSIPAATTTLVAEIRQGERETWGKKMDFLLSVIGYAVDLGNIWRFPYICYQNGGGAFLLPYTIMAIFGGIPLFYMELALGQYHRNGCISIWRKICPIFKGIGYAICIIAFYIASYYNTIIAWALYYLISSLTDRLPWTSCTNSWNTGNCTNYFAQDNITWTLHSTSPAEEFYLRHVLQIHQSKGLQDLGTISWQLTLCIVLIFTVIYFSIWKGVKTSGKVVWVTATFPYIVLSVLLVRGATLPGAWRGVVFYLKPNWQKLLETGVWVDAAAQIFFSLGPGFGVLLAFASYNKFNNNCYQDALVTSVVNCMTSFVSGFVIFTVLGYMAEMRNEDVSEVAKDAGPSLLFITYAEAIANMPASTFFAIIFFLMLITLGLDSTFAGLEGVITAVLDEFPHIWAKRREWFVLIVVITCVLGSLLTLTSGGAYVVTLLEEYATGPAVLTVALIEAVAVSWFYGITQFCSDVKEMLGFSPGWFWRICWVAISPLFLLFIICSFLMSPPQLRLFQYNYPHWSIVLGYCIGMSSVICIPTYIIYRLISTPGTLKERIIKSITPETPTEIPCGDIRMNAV
Chain of Sodium-dependent dopamine transporter (P23977 whole entry): as the sequence (P23977 whole entry, looked up) above
Chain of Sodium-dependent serotonin transporter (P31652 whole entry): as the sequence (P31652 whole entry, looked up) above

| SMILES | IC50 [1] [nM] | IC50 [2] [nM] | Ratio [3] |
| --- | --- | --- | --- |
| Fc1ccc(CN2CCC(CCOC(c3ccccc3)c3ccc(F)cc3)CC2)cc1 (stereo unspecified) | 14 | 1260 | 89 |
| Clc1ccc(CN2CCC(CCOC(c3ccccc3)c3ccccc3)CC2)cc1 | 24.7 | 1610 | 65.1 |
| c1ccc(C(OCCC2CCN(Cc3cccs3)CC2)c2ccccc2)cc1 | 59.3 | 1250 | 21 |
| Fc1ccc(CN2CCC(CCOC(c3ccccc3)c3ccccc3)CC2)cc1 | – | 1920 | 112 |
| Fc1ccc(CN2CCC(CCOC(c3ccccc3)c3cccs3)CC2)cc1 (stereo unspecified) | 13.8 | 1390 | 100 |
| COc1ccc(CN2CCC(CCOC(c3ccccc3)c3ccccc3)CC2)cc1 | 27.8 | 1240 | 45 |
| c1ccc(C(OCCC2CCN(Cc3cccnc3)CC2)c2cccs2)cc1 (stereo unspecified) | 58.3 | 927 | 15.9 |
| Nc1ccc(CN2CCC(CCOC(c3ccccc3)c3ccccc3)CC2)cc1 | 101 | 1570 | 15.6 |
| c1ccc(C(OCCC2CCN(Cc3cccnc3)CC2)c2ccccc2)cc1 | 48.6 | 680 | 13.9 |
| c1ccc(C(OCCC2CCN(Cc3cc4ccccc4s3)CC2)c2ccccc2)cc1 | 172 | 1540 | 8.9 |
| c1ccc(CN2CCC(CCOC(c3ccccc3)c3cccs3)CC2)cc1 (stereo unspecified) | 27.2 | 741 | 27 |
| Clc1ccc(CN2CCC(CCOC(c3ccccc3)c3ccccc3)CC2)cc1Cl | 85.7 | 2880 | 33.6 |
| Fc1ccc(CN2CCC(CCOC(c3ccccc3)c3ccccc3)CC2)cc1Cl | 28.2 | 2530 | 90 |
| Fc1ccc(CN2CCC(CCOC(c3ccccc3)c3ccc(Cl)cc3)CC2)cc1 (stereo unspecified) | 52.4 | 1810 | 34.4 |
| Cc1ccc(CN2CCC(CCOC(c3ccccc3)c3ccccc3)CC2)cc1 | 23 | 1390 | 60.4 |
| Brc1ccc(CN2CCC(CCOC(c3ccccc3)c3ccccc3)CC2)cc1 | 31.1 | 1490 | 48 |
| c1ccc(CN2CCC(CCOC(c3ccccc3)c3ccccc3)CC2)cc1 | – | – | 49 |
| O=[N+]([O-])c1ccc(CN2CCC(CCOC(c3ccccc3)c3ccccc3)CC2)cc1 | 16.4 | 1770 | 108 |
